Type in all cases: functional
The nature of test [1]: Cytotoxicity against human ovarian cancer cells after 48 hrs. The conditions noted are these: Cancer cell lines. Put shortly:
(§1)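 NCI 60-cell panel subpanel lines; compounds first screened at a single 10−5 M, then those passing threshold tested in five-concentration assay over 10−9 to 10−4 M (some to 10−3 M), 48 h exposure. Growth relative to untreated control measured as cell protein; GI50, TGI and LC50 derived; some values are means of two experiments.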

Test [2] can be described thus: Cytotoxicity against human renal cancer cells after 48 hrs. The conditions noted are these: Cancer cell lines. In outline: as §1
Test [3] is described as follows: Cytotoxicity against human COLON cells after 48 hrs. In outline: as §1
A short description of test [4]: Cytotoxicity against human CNS cancer cells after 48 hrs. The conditions noted are these: Cancer cell lines. Put shortly:
as §1

A short description of test [5]: Cytotoxicity against human leukemia cells after 48 hrs. The conditions noted are these: Leukemia cell. Put shortly: (§2)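 NCI 60-cell panel (subpanels include leukemia and prostate). […] Percent growth relative to untreated control; some repeats averaged over two experiments.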
A short description of test [6]: Cytotoxicity against human breast cancer cells after 48 hrs. Conditions: Cancer cell lines. Put shortly:
as §1

A short description of test [7]: Cytotoxicity against human prostate cancer cells after 48 hrs. Conditions: Cancer cell lines. In outline:
as §2

The test system of test [8] is NSCLC. As to the kind of experiment: Cytotoxicity against human NSCLC cells after 48 hrs. Put shortly: as §1
The nature of test [9]: Cytotoxicity against human melanoma cells after 48 hrs. The conditions noted are these: Melanoma cell. In outline:
as §1

These results are taken from ChEMBL document CHEMBL2062525, “Substituted 3-(5-imidazo[2,1-b]thiazolylmethylene)-2-indolinones and analogues: synthesis, cytotoxic activity, and study of the mechanism of action” (J Med Chem, 2012).

Where a name gives a salt, the structure may show the parent alone.

As usually defined, the GI50 is the concentration at which growth is held to half of that of the control. Read a high GI50 as lower sensitivity of the cells. For orientation: TGI means the concentration giving total growth inhibition. A high value points to lower sensitivity of the cells. As to `COc1cc(-c2nc3sc(C)cn3c2/C=C2/C(=O)Nc3ccccc32)c(Br)c(OC)c1OC`, the GI50 in test [1] worked out at 39.8 µM; in test [2], 30.9 µM; in [3] it was 26.3 µM; in test [4] it was 23.4 µM; in test [5], 36.3 µM; in test [6], 19.1 µM. Besides, the results for the GI50 in test [7], in [8] and in [9] were 30.2 µM, 32.4 µM and 29.5 µM, respectively. Besides, the TGI in test [1] came to 85.1 µM; in test [2], 75.9 µM; in [3], 75.9 µM; in test [4], 55 µM; in test [6] it was 63.1 µM; in [7], 85.1 µM. For the same molecule, the TGI in test [8] was determined as 89.1 µM; in test [9], 85.1 µM.
With `COc1nc2sccn2c1C=C1C(=O)Nc2ccc(F)cc21` (mixture of isomers), the GI50 in test [1] worked out at 5.62 µM; in test [2], 6.76 µM; in test [3] it was 3.16 µM; in test [4], 6.46 µM; in test [5], 3.39 µM; in [6] it was 2.88 µM. The results for the GI50 in [7], in [8] and in [9] were 12 µM, 6.03 µM and 6.03 µM, respectively. For the same molecule, the TGI in test [1] was determined as 44.7 µM; in [2], 47.9 µM; in test [3], 61.7 µM; in [4], 42.7 µM; in [6], 51.3 µM; in test [7] it was 93.3 µM. For the same molecule, the TGI in test [8] is 66.1 µM; in test [9] it was 47.9 µM.
As to `Cc1ccc(-c2nc3sc(C)cn3c2/C=C2/C(=O)Nc3cc(C)c(O)cc32)cc1`, the GI50 in [1] came out at 10.5 µM; in test [2] it was 18.2 µM; in [3] it was 60.3 µM; in test [4], 11.8 µM; in test [5], 52.5 µM; in test [6], 12.6 µM. In addition, the GI50 in test [7] is 21.4 µM; in test [8], 18.6 µM; in [9], 33.9 µM. In addition, the TGI in test [1] was found to be 63.1 µM; in [4] it was 91.2 µM; in test [6], 63.1 µM; in test [8], 72.4 µM.
As for `Cc1nn2c(/C=C3/C(=O)Nc4ccc(F)cc43)c(-c3ccc(Cl)cc3)nc2s1`, the concentration for 50% growth inhibition (GI50) in [1] was 21.9 µM; in [2] it was 26.3 µM; in [3] it was 38 µM; in [4], 20.4 µM; in test [5] it was 25.1 µM; in [6] it was 36.3 µM. The GI50 stood at 60.3 µM in test [8] and 66.1 µM in test [9]. The TGI in test [2] came out at 72.4 µM; in test [4] it was 79.4 µM; in test [6], 95.5 µM.
Turning to `COc1ccc2c(c1)/C(=C\c1c(-c3ccc(C)cc3)nc3sc(C)cn13)C(=O)N2C`, the GI50 in test [1] is 56.2 µM; in test [2] it was 4.79 µM; in test [3] it was 6.03 µM; in test [4] it was 39.8 µM; in test [5], 4.37 µM; in test [6], 12.9 µM. In addition, the GI50 is 5.37 µM in [7], 14.8 µM in test [8] and 52.5 µM in test [9]. Also, the TGI in test [2] was 70.8 µM; in test [3] it was 33.1 µM; in [5], 56.2 µM; in test [6] it was 72.4 µM; in test [8], 85.1 µM.
As for `COc1nc2sccn2c1/C=C1/C(=O)N(C)c2ccccc21`, the GI50 in test [1] was determined as 6.46 µM; in test [2], 15.8 µM; in test [3], 2.24 µM; in test [4], 11 µM; in [5], 3.89 µM; in [6], 2.19 µM. In addition, the GI50 in test [7] was found to be 21.4 µM; in [8], 7.94 µM; in [9] it was 8.71 µM. In addition, the TGI in [2] was 85.1 µM; in test [3], 60.3 µM; in test [4] it was 77.6 µM; in test [5], 43.6 µM; in test [6] it was 60.3 µM; in test [8], 95.5 µM. In addition, the TGI in [9] is 77.6 µM.
`Cc1ccc(-c2nc3sc(C)cn3c2/C=C2/C(=O)N(C)c3ccccc32)cc1`: the 50% growth inhibitory concentration (GI50) in test [1] is 32.4 µM; in [2] it was 15.1 µM; in test [3], 20.4 µM; in [4] it was 19.1 µM; in test [5], 7.08 µM; in test [6], 13.5 µM. Besides, the figures for the GI50 in test [7], in test [8] and in test [9] were 6.46 µM, 24 µM and 17.4 µM, respectively. The TGI in [1] is 89.1 µM; in test [2], 85.1 µM; in test [4] it was 75.9 µM; in test [5] it was 63.1 µM; in [6] it was 75.9 µM; in test [8] it was 89.1 µM. Also, net growth in [9] stopped (TGI) at 87.1 µM.
For orientation: LC50 means the concentration that kills 50% of the test population. Low values mean a more lethal substance, high ones a less lethal substance. For the molecule `O=C1Nc2ccccc2/C1=C\c1c(-c2ccccn2)nc2sccn12`, the GI50 in test [1] is 2.88 µM; in test [2] it was 2.34 µM; in test [3] it was 0.49 µM; in test [4], 0.81 µM; in test [5], 0.35 µM; in test [6], 0.59 µM. Moreover, the GI50 is 1.02 µM in [7], 1.58 µM in [8] and 2.45 µM in [9]. This molecule also displayed an LC50 (concentration killing 50% of starting cells) in [1] of 91.2 µM. The TGI came to 37.1 µM in test [1]; 95.5 µM in test [2]; 52.5 µM in test [3]; 20.9 µM in test [4]; 14.8 µM in [5]; 36.3 µM in test [6]. Further, the TGI in test [8] worked out at 70.8 µM; in [9] it was 91.2 µM. This molecule also came in with an LC50 in test [4] of 89.1 µM.
As for `Cc1cn2c(/C=C3/C(=O)Nc4cc(Cl)ccc43)c(C)nc2s1`, the GI50 was 7.41 µM in test [1]; 4.79 µM in [2]; 0.98 µM in test [3]; 2.4 µM in [4]; 1.07 µM in [5]; 1.2 µM in test [6]. Further, the GI50 in test [7] worked out at 2.29 µM; in test [8], 2.29 µM; in test [9], 1.58 µM. Moreover, the TGI in [2] was determined as 70.8 µM; in test [3], 66.1 µM; in test [4], 25.7 µM; in test [5], 37.1 µM; in test [6] it was 15.8 µM; in test [9], 57.5 µM.
Regarding `CC[C@]1(O)C[C@H]2CN(CCc3c([nH]c4ccccc34)[C@@](C(=O)OC)(c3cc4c(cc3OC)N(C=O)[C@H]3[C@@](O)(C(=O)OC)[C@H](OC(C)=O)[C@]5(CC)C=CCN6CC[C@]43[C@@H]65)C2)C1` [VINCRISTINE SULFATE], the GI50 came to 0.32 µM in [1]; 0.32 µM in [2]; 0.1 µM in [3]; 0.13 µM in [4]; 0.1 µM in test [5]; 0.32 µM in [6]. Moreover, the 50% growth inhibitory concentration (GI50) in test [7] is 0.13 µM; in test [8] it was 0.25 µM; in [9], 0.16 µM. Besides, the TGI in test [3] stood at 3.98 µM.
On to `Cc1nn2c(/C=C3/C(=O)Nc4ccc(F)cc43)c(C)nc2s1`, for which the GI50 was 33.9 µM in test [1]; 26.9 µM in test [2]; 4.17 µM in [3]; 20.9 µM in test [4]; 2.34 µM in [5]; 6.31 µM in test [6]. Moreover, the results for the GI50 in [8] and in test [9] were 19.5 µM and 26.9 µM, respectively. The TGI in test [4] turned out to be 87.1 µM; in [6], 57.5 µM.
Regarding `COc1ccc2c(c1)/C(=C\c1c(-c3ccc(Cl)cc3)nc3sc(C)nn13)C(=O)N2`, the values for the GI50 in test [2], in test [4] and in [6] were 81.3 µM, 69.2 µM and 95.5 µM, respectively.
